Most compounds without a hit are left out; they make up all but 2.4% or so of the library.
Neddyl block: cullin neddylation inhibition. AID 651699. 360,000 tested, 0.58% active. inhibition, % at 25 µM. P61081+Q13564. TR-FRET cullin neddylation, biochemical; in the data active = inhibition above about 36%
TPT1 inh: blocks Candida albicans tRNA 2'-phosphotransferase. recombinant caTPT1, FP RNA substrate dephosphorylation. inhibition, % at 5 µM. 300,000 tested, 0.81% active;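 active = inhibition above the mean of all tested compounds plus 3 SD, set per screening campaign, cut at about 24% in these data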
Rin1 Abl inh: human Rin1-Abl interaction inhibition; TR-FRET Rin1/Abl binding, biochemical; inhibition, % at 7.35 µM; 360,000 tested, 0.4% active; in the data active = inhibition above about 5%, passing the limit was not always enough
Rpn11 block: inhibitors of human proteasome Rpn11 | O00487 | human 26S proteasome, Ub4-pepOG fluorescence polarization; 20S core pre-blocked with epoxomicin | inhibition, % at 20 µM | AID 588493 | 360,000 tested, 0.59% active;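 active = inhibition at 20 µM, scaled to each plate's controls, above about 33%, limit read from the data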
CSN deneddyl inh: inhibitors of human CSN-mediated cullin deneddylation; Purified CSN, SCF-Nedd8-OG deneddylation, fluorescence polarization; 360,000 tested, 0.38% active; inhibition, % at 12.5 µM; Q92905;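 active = pattern-corrected inhibition above about 35%, with an unprinted fluorescence ratio check between 0.5 and 1.5, limit read from the data, passing the limit was not always enough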
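Material: purified human Csn5 enzyme expressed in HEK293T cells / Medium: Tris buffer pH 7.5, NaCl, DTT, Tween-20, trehalose, ovalbumin / Compound dosing: 12.5 µM single point / Schedule: 90 min incubation of compound, enzyme and substrate at room temperature / Signal: fluorescence polarization of the substrate / Control set: no-enzyme wells high, enzyme-with-substrate wells low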
HNF4A DNA FP: change in binding of human HNF4 alpha to DNA; activity change, % at 10 µM; P41235; HNF4a-FITC DNA binding, fluorescence polarization, 1 h; 360,000 tested, 0.3% active; in the data active = activity change above about 30%, passing the limit was not always enough
Numbers stand for hits; – = inactive; · = not tested or not shown.

SMILES | Neddyl block | TPT1 inh | Rin1 Abl inh | Rpn11 block | CSN deneddyl inh | HNF4A DNA FP
CCn1c(SCC(=O)NCCc2ccccc2)nc2c([nH]c3ccccc32)c1=O | – | – | – | – | – | –
O=C(COC(=O)c1ccc(S(=O)(=O)NCc2ccco2)cc1)Nc1ccc(Cl)cn1 | – | – | – | – | 48 | –
COc1cc2nc(N3CCNCC3)nc(N)c2cc1OC | · | – | 8.2 | – | 115.9 | –
CCOc1ccc(C(=O)c2ccccc2C(=O)O)cc1OCC | – | – | – | – | 56.8 | –
CC1CCN(S(=O)(=O)N2CCC(C(=O)NCc3cccnc3)CC2)CC1 | – | – | – | – | – | –
CCC(C)NC(=O)CNC(=S)N(Cc1ccccc1F)C1CCCCC1 (configuration not stated) | – | – | – | – | – | –
COc1cc(OC)cc(C(=O)NC(=S)NNC(=O)[C@H]2C[C@@H]2c2ccccc2)c1 | 57.8 | – | – | – | – | –
CS(=O)(=O)Nc1cccc(NC(=O)c2cccc3c(-c4cccc(C(N)=O)c4)coc23)c1 | – | · | – | – | – | –
O=C(COC(=O)c1ccc(S(=O)(=O)NCc2ccco2)cc1)Nc1ccccc1 | – | · | – | – | 37 | –
CN1CCC(=NNC(=O)C(=O)Nc2cccc(Br)c2)CC1 | – | – | – | – | – | 31.2
COc1ccc(/C=N/NC(=O)Cn2nnc3ccccc32)cc1OC | – | – | – | – | – | –
CSC1=C(C#N)C(c2sccc2C)CC(=O)N1 (configuration not stated) | – | – | – | – | – | –
COc1ccc(Oc2nc(C)cc(C)c2C#N)cc1 | – | – | – | – | – | –
CCn1c(/C=C/N(C(C)=O)c2ccccc2)[n+](CC)c2ccc(Cl)cc21 | – | – | – | – | – | –
O=C1Nc2cc(C(=O)NCCCN3CCCC3)ccc2S/C1=C\c1ccccc1 | – | – | – | – | – | –
OC(c1ccc(Cl)cc1)c1ncc(-c2ccc(Oc3ccccc3)cc2)[nH]1 (configuration not stated) | – | · | – | – | – | –
CCCc1cc(=O)n2c(nc3ccccc32)[nH]1 | 49 | – | – | – | – | –
CCCc1nc2c3ccccc3ccn2c1Cc1ccc(OC)cc1C | – | · | – | · | – | 43
COc1ccccc1C(=O)Nc1nnc([C@@H]2C[C@H](O)[C@@H](CO)O2)s1 | – | · | – | – | – | –
Cc1cccc(-n2cnc(C(=O)NNC(=S)Nc3ccc(Cl)cc3)c2)n1 | – | – | – | – | – | –
O=C(COc1ccc([N+](=O)[O-])cc1)NC(C(=O)O)C(O)c1cccc([N+](=O)[O-])c1 (configuration not stated) | – | – | – | – | 53.1 | –
O=S(=O)(NCC1CN(S(=O)(=O)c2c(F)cccc2F)C1)c1ccc2c(c1)OCCO2 | – | · | – | – | – | –
Cc1cccc(NS(=O)(=O)c2ccc(NC(=O)N3CCCCC3)cc2)c1 | – | – | – | – | 43 | –
Cc1ccc(CN2CC(C(=O)Nc3cccc(S(=O)(=O)N4CCCCC4)c3)CC2=O)cc1 (configuration not stated) | – | – | – | – | – | –
Cc1ccc(/C=N/Nc2ccnc3cc(Cl)ccc23)c(C)c1 | 44.9 | – | – | – | – | –
SMILES | Neddyl block | TPT1 inh | Rin1 Abl inh | Rpn11 block | CSN deneddyl inh | HNF4A DNA FP
CC1=[N+](C)c2ccc3ccccc3c2C1(C)C | 44 | – | – | – | – | –
O=C1c2ccccc2NC(c2cccc(Cl)c2)N1N=C1CCCCCC1 (configuration not stated) | · | – | – | – | 57.4 | –
CCNC(=S)N(Cc1ccco1)Cc1cc2cc3c(cc2[nH]c1=O)OCCO3 | – | – | – | – | – | –
CC1(C)CC(NC(=O)COc2ccc3c4c(c(=O)oc3c2)CCCC4)CC(C)(C)N1 | 60.2 | – | – | – | – | –
COc1ccc(OC)c(-c2c3cc(O)c(=O)cc-3oc3cc(O)c(O)cc23)c1 | – | – | 55.1 | – | 45.7 | –
COc1ccc(Cc2c(N)nc(N)nc2N)cc1 | – | – | – | – | – | –
Cc1ccccc1NC(=O)CSc1nc(=O)n(CCN2CCOCC2)c2c1CCCC2 | – | – | – | – | – | –
COc1ccc2cc(C(c3nnnn3Cc3ccccc3)N3CCCCCC3)c(=O)[nH]c2c1 (configuration not stated) | – | – | – | – | – | –
CC(C)Cn1c(N)c(C(=O)CSc2nc3ccccc3n2C)c(=O)n(C)c1=O | – | – | – | – | – | 47.8
COc1cc(/C=N/NC(=O)c2ccc(CN3C(=O)c4cccc5cccc3c45)cc2)cc(OC)c1O | 44 | – | – | – | – | –
O=C(Nc1ccc2c(c1)OCO2)c1cnc(Cl)c(Cl)c1 | – | · | – | – | – | –
c1ccc(N2CCN(c3nc(NCc4ccco4)c4ccccc4n3)CC2)cc1 | – | – | – | – | – | –
C=CC(=O)Nc1ccc(Nc2nc(NC3CCC(N(C)C)CC3)nc3c2ncn3C(C)C)cc1 (configuration not stated) | – | · | – | – | 37.4 | –
Nc1ccc(OCCCc2c(N)nc(N)nc2N)cc1 | – | – | – | 81 | – | –
O=C(O)c1ccccc1NS(=O)(=O)c1ccc2c(c1)OCCO2 | 43 | – | – | – | – | –
Cn1ccc2c(-c3ccc4c(c3)OCCO4)cc3c(c21)C1CCC3C1 (configuration not stated) | – | · | – | – | 116.8 | –
CC(=O)Nc1ccc(S(=O)(=O)N2CCN(c3nc(NC4CCCC4)c4ccccc4n3)CC2)cc1 | – | – | 11.4 | – | – | –
COc1cc2c(cc1OC)CN(c1nc(-c3cccnc3)nc3ccccc13)CC2 | – | – | – | – | 37.1 | –
Clc1ccccc1-c1nc2nc3ccccc3nc2n1-c1ccc2c(c1)OCO2 | – | – | – | – | – | –
CC(=O)c1cccc(NC(=O)Cn2cnc(S(=O)(=O)N3CCCC3)c2)c1 | – | – | – | – | – | –
Cc1cc(Br)c(OCc2ccc(C(=O)N/N=C/c3ccc[nH]3)cc2)c(Br)c1 | 41 | · | – | – | – | –
Cc1cc(C)c(C)c(S(=O)(=O)Nc2ccccc2C(=O)O)c1C | 47 | – | – | – | – | –
Cc1cc(=O)[nH]c(NN=Cc2c(Cl)cccc2Cl)n1 | – | · | – | – | – | –
O=C(Nc1cccc(O)c1)N1CCOCC1 | – | – | – | – | – | –
Cc1sc2nc(CSCC(=O)N(CCC#N)c3ccccc3)[nH]c(=O)c2c1C | – | – | – | 41.7 | – | –
O=C(NC1CCN(C(=S)NCc2ccco2)CC1)NC12CC3CC(CC(C3)C1)C2 | – | – | – | – | – | 43
COCCNC(=O)CN(C(=O)Cn1nnc2ccccc21)c1cccc(C)c1C | – | – | – | – | – | –
